Legend:
Assay type in all cases: functional
[1] = tested on: T47D; test: Cytotoxicity against human T47D cells after 48 hrs by SRB assay
In short: (§1)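 NCI 60-cell screen. Cells grew 24 h (37 °C, 5% CO2) before compound was added. Compounds were in DMSO and diluted in medium with gentamicin, then tested at five levels (100, 10, 1.0, 0.1, 0.01 µM) with 48 h continuous exposure. Adherent cells were fixed with TCA (10% final) and stained with 0.4% SRB, absorbance read at 515 nm. A time-zero plate was included. LC50 is the concentration giving 50% loss of protein relative to time zero.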

[2] = tested on: MDA-MB-231; test: Cytotoxicity against human MDA-MB-231 cells after 48 hrs by SRB assay; details: MDA-MB-231, 48 h
In short: (§2)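 NCI 60-cell-line screen. Cells preincubated 24 h at 37 °C, 5% CO2; time-zero plates TCA-fixed. Compounds dissolved in DMSO and tested at five concentrations (100, 10, 1.0, 0.1, 0.01 µM) for 48 h continuous exposure. Adherent cells fixed with cold TCA (10% final), then SRB stained; absorbance at 515 nm. GI50, TGI and LC50 calculated from growth relative to time-zero and untreated controls.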

[3] = tested on: COLO 205; test: Cytotoxicity against human COLO205 cells after 48 hrs by SRB assay; details: COLO 205, 48 h; in short: as §2
[4] = tested on: SF-295; test: Cytotoxicity against human SF295 cells after 48 hrs by SRB assay; details: SF-295, 48 h; in short: as §2
[5] = tested on: HOP-92; test: Cytotoxicity against human HOP92 cells after 48 hrs by SRB assay; details: HOP-92, 48 h; in short: as §2
[6] = tested on: UO-31; test: Cytotoxicity against human UO31 cells after 48 hrs by SRB assay; details: UO-31, 48 h; in short: as §1
[7] = tested on: M14; test: Cytotoxicity against human M14 cells after 48 hrs by SRB assay; details: M14, 48 h; in short: as §2
[8] = tested on: RPMI-8226; test: Cytotoxicity against human RPMI8226 cells after 48 hrs by SRB assay; details: RPMI-8226, 48 h; in short: as §2
[9] = tested on: HCT-116; test: Cytotoxicity against human HCT116 cells after 48 hrs by SRB assay; details: HCT-116, 48 h; in short: as §2
[10] = tested on: A549; test: Cytotoxicity against human A549/ATCC cells after 48 hrs by SRB assay; details: A549, 48 h; in short: as §2
[11] = tested on: SK-MEL-5; test: Cytotoxicity against human SK-MEL-5 cells after 48 hrs by SRB assay; details: SK-MEL-5, 48 h; in short: as §2
[12] = tested on: OVCAR-4; test: Cytotoxicity against human OVCAR4 cells after 48 hrs by SRB assay; details: OVCAR-4, 48 h; in short: as §2
[13] = tested on: HOP-62; test: Cytotoxicity against human HOP62 cells after 48 hrs by SRB assay; details: HOP-62, 48 h; in short: as §2
[14] = tested on: UACC-62; test: Cytotoxicity against human UACC62 cells after 48 hrs by SRB assay; details: UACC-62, 48 h; in short: as §1
[15] = tested on: CCRF-CEM; test: Cytotoxicity against human CCRF-CEM cells after 48 hrs by SRB assay; in short: as §2
[16] = tested on: SN12C; test: Cytotoxicity against human SN12C cells after 48 hrs by SRB assay; in short: as §2
[17] = tested on: SNB-19; test: Cytotoxicity against human SNB19 cells after 48 hrs by SRB assay; details: SNB-19, 48 h; in short: as §1
[18] = tested on: SK-MEL-2; test: Cytotoxicity against human SK-MEL-2 cells after 48 hrs by SRB assay; details: SK-MEL-2, 48 h; in short: as §2
[19] = tested on: OVCAR-3; test: Cytotoxicity against human OVCAR3 cells after 48 hrs by SRB assay; details: OVCAR-3, 48 h; in short: as §2
[20] = tested on: HCC 2998; test: Cytotoxicity against human HCC2998 cells after 48 hrs by SRB assay; details: HCC 2998, 48 h; in short: as §2
[21] = tested on: UACC-257; test: Cytotoxicity against human UACC257 cells after 48 hrs by SRB assay; details: UACC-257, 48 h; in short: as §1
[22] = tested on: NCI-H23; test: Cytotoxicity against human NCI-H23 cells after 48 hrs by SRB assay; details: NCI-H23, 48 h; in short: as §2
[23] = tested on: SNB-75; test: Cytotoxicity against human SNB75 cells after 48 hrs by SRB assay; details: SNB-75, 48 h; in short: as §1
[24] = tested on: LOX IMVI; test: Cytotoxicity against human LOXIMVI cells after 48 hrs by SRB assay; in short: as §2
[25] = tested on: SK-MEL-28; test: Cytotoxicity against human SK-MEL-28 cells after 48 hrs by SRB assay; details: SK-MEL-28, 48 h; in short: as §2
[26] = tested on: MDA-MB-435; test: Cytotoxicity against human MDA-MB-435 cells after 48 hrs by SRB assay; details: MDA-MB-435, 48 h; in short: as §2
[27] = tested on: 786-0; test: Cytotoxicity against human 786-0 cells after 48 hrs by SRB assay; details: 786-0, 48 h; in short: as §2
[28] = tested on: DU-145; test: Cytotoxicity against human DU145 cells after 48 hrs by SRB assay; details: DU-145, 48 h; in short: as §2
[29] = tested on: NCI-H522; test: Cytotoxicity against human NCI-H522 cells after 48 hrs by SRB assay; details: NCI-H522, 48 h; in short: as §2
[30] = tested on: MOLT-4; test: Cytotoxicity against human MOLT4 cells after 48 hrs by SRB assay; details: MOLT-4, 48 h; in short: as §2
[31] = tested on: A498; test: Cytotoxicity against human A498 cells after 48 hrs by SRB assay; details: A498, 48 h; in short: as §2
[32] = tested on: NCI-H226; test: Cytotoxicity against human NCI-H226 cells after 48 hrs by SRB assay; details: NCI-H226, 48 h; in short: as §2
[33] = tested on: KM12; test: Cytotoxicity against human KM12 cells after 48 hrs by SRB assay; details: KM12, 48 h; in short: as §2
[34] = tested on: Malme-3M; test: Cytotoxicity against human MALME-3M cells after 48 hrs by SRB assay; in short: as §2
[35] = read-out: LC50 (the source's name)

O=CN1N=C(c2cccc(Nc3ccnc4cc(Cl)ccc34)c2)CC1c1ccc(Cl)cc1 (configuration not stated)
GI50 [1]: 2.63 µM
LC50 (concentration giving 50% cell kill relative to time zero) [1]: > 100 µM
GI50 [2]: 2.12 µM
LC50 (concentration killing 50% of cells present at time zero) [2]: > 100 µM
GI50 [3]: 1.39 µM
LC50 [3]: > 100 µM
GI50 [4]: 1.06 µM
LC50 [4]: > 100 µM
GI50 [5]: 0.65 µM
LC50 (concentration killing 50% of cells) [5]: > 100 µM
GI50 [6]: 0.88 µM
LC50 [6]: > 100 µM
GI50 [7]: 1.04 µM
CC50 [7, 35]: > 100 µM
GI50 [8]: 2.45 µM
LC50 (concentration killing 50% of cells) [8]: > 100 µM
GI50 [9]: 0.6 µM
LC50 [9]: > 100 µM
GI50 [10]: 0.94 µM
CC50 [10, 35]: > 100 µM
GI50 [11]: 1.86 µM
LC50 (concentration killing 50% of cells present at time zero) [11]: > 100 µM
GI50 [12]: 4.13 µM
LC50 [12]: > 100 µM
GI50 [13]: 1.91 µM
LC50 (50% lethal concentration) [13]: > 100 µM
GI50 [14]: 1.63 µM
CC50 [14, 35]: > 100 µM
GI50 [15]: 2.34 µM
LC50 (concentration killing 50% of cells relative to time zero) [15]: > 100 µM
GI50 [16]: 3.86 µM
LC50 (50% net cell kill relative to time zero) [16]: > 100 µM
GI50 [17]: 3.48 µM
LC50 [17]: > 100 µM
GI50 [18]: 2.05 µM
LC50 [18]: > 100 µM
GI50 [19]: 1.2 µM
LC50 [19]: > 100 µM
GI50 [20]: 3.36 µM
LC50 [20]: > 100 µM
LC50 [21]: > 100 µM
GI50 [22]: 2.48 µM
CC50 [22, 35]: > 100 µM
GI50 [23]: 1.58 µM
LC50 (50% net cell kill) [23]: > 100 µM
GI50 [24]: 1.56 µM
LC50 [24]: 50.4 µM
GI50 [25]: 5.63 µM
CC50 [25, 35]: > 100 µM
GI50 [26]: 0.29 µM
LC50 [26]: > 100 µM
GI50 [27]: 4.73 µM
LC50 [27]: > 100 µM
GI50 [28]: 4.17 µM
LC50 (concentration killing 50% of cells) [28]: > 100 µM
GI50 [29]: 0.8 µM
CC50 [29, 35]: > 100 µM
GI50 [30]: 1.92 µM
LC50 [30]: > 100 µM
GI50 [31]: 0.83 µM
CC50 [31, 35]: > 100 µM
GI50 [32]: > 100 µM
LC50 (50% lethal concentration) [32]: > 100 µM
GI50 [33]: 0.59 µM
LC50 (concentration killing 50% of cells) [33]: > 100 µM
GI50 [34]: 1.63 µM
LC50 [34]: > 100 µM
